Here are results for three compounds from ChEMBL document CHEMBL3243939, “Derivatives of 1,3-disubstituted 2,4(1H,3H)-quinazolinediones as possible peripheral vasodilators or antihypertensive agents” (1979).

Values after ≈ are worked out from the molar mass of the structure shown.

For one assay, the species on record is Oryctolagus cuniculus. Kind of assay: Blockade of alpha-adrenergic receptor in rabbit aortic strips assessed as reduction of epinephrine-induced response. The method, boiled down:
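Rabbit aortic strip sensitized by repeated exposure to 0.01 mcg/mL epinephrine. Responses to this concentration were compared before and after 200 s incubation with rising compound concentrations. Percent blockade was calculated at each concentration. ED50, the concentration blocking the response by 50%, was extrapolated from the concentration-response curve.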

Another assay deals with Rattus norvegicus. Briefly: Antihypertensive activity in Wistar rat assessed as decrease of systolic blood pressure at 31 mg/kg, po up to 8 hrs. In kind it is functional, Artery. The method, boiled down: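 Renal hypertension in female Wistar rats: figure-of-eight ligature on one kidney, other kidney removed. Rats with systolic pressure above 160 mmHg used, groups of ten. Tail-cuff occlusion with pulse detector measured systolic pressure before and 2, 4, 6, 8 h after a 31 mg/kg oral dose. Value is the mean decrease over 8 h ± standard error.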

The next assay concerns Canis familiaris. Briefly: Vasodilatory activity in dog assessed as increase of femoral blood flow by 100 mL/min administered as intraarterially. In kind it is functional, Canis lupus familiaris. Summed up:
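Pentobarbital-anesthetized dogs with an electromagnetic flowmeter sensor around a femoral artery. Compound was injected intraarterially through a branch vessel at increasing doses, and the peak flow increase after each dose was recorded. ED100, the dose raising flow 100 mL/min above control, was extrapolated from the dose-response curve.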

For `CN(C)CCCN1C(=O)C(CCCCCCCN2CCN(c3ccccc3)CC2)C(=O)c2ccccc21.CO.O=C(O)C(=O)O` (configuration not stated), the ED50 in the assay filed under Oryctolagus cuniculus amounted to 0.64 µg/mL. The Activity in the assay on Rattus norvegicus is listed as 12 mmHg. Moreover, the ED100 with Canis familiaris was 205 µg.

Consider `COc1ccc(Cc2nccc3cc(OC)c(OC)cc23)cc1OC` [PAPAVERINE], for which the ED100 with Canis familiaris was 1825 µg.

Turning to `Cc1ccc(N(CC2=NCCN2)c2cccc(O)c2)cc1` [PHENTOLAMINE], the ED50 in the assay filed under Oryctolagus cuniculus was determined as 0.03 µg/mL (≈ 0.107 µM). For the same compound, the Activity in the assay on Rattus norvegicus was 45 mmHg. The ED100 in the assay on Canis familiaris was 117 µg.
